Screening results deposited in PubChem BioAssay by Broad Institute.
MITF act – increases MITF-driven TRPM1 promoter luciferase signal; SK-MEL-5 TRPM1-promoter luciferase, 24 h; % of positive control, neutral wells = 0; activation, % at 12.5 µM; 300,000 tested, 0.75% active;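 active means mean activation of at least 80% with every replicate also reaching 80%; inconclusive means mean reaches 80% but some replicate falls short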
XiGFP reactiv – reactivates the inactive X chromosome in mouse fibroblasts; activation, % at 7.58 µM; XiGFP mouse fibroblasts, % GFP-positive cells imaging, 3 d; cells co-treated with 5-aza-dC sensitizer; scaled so ellipticine positive control = 100%; AID 743238; 360,000 tested, 0.055% active;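 active means mean normalized replicate activation at least 10% and every replicate at or above 10%; inconclusive means only one of the two criteria met; inactive means mean below 10% and not all replicates reach 10%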
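Assay system: SV40-immortalized XiGFP fibroblast cells, line 68-5-11; buffer or medium: DMEM plus 5-aza-dC sensitizer; compound: one concentration, pinned; timing: compounds 3 days, fix/stain 15 min at room temperature; benchmarks: positive control ellipticine, 6 µM final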
Vif inh – blocks HIV Vif function; HEK293T cells, Vif self-association by quenched fluorescence, imaging, 24 h; inhibition, % at 7.49 µM; 340,000 tested, 0.35% active; in the data active means inhibition above about 50%, passing the limit was not always enough; inconclusive means no clear call, values can overlap the other calls; inactive means below about 31%
esBAF inh – blocks esBAF chromatin remodeling in mouse ES cells; Bmi1-luciferase knock-in reporter, 24 h; 100% = twice the neutral-well signal; reporter increase, % at 12.5 µM; 350,000 tested, 2% active; AID 602393; in the data active means activation above about 40%; inconclusive means no clear call, values can overlap the other calls;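 further: a rise in the Bmi1 reporter signal indicates esBAF inhibition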
Wnt bcat act – activators of Wnt/beta-catenin signaling; Wnt/beta-catenin reporter cell assay, activator, plate reader; activation, % at 9.35 µM; 300,000 tested, 1.2% active; AID 743398; in the data active means activation above about 30%, passing the limit was not always enough; inconclusive means no clear call, values can overlap the other calls
Numbers stand for hits; 0 = inactive; ? = inconclusive; - = no result shown. Shown are actives, neighbours in structure and some others; about 2.6% of the full set was active somewhere.

SMILES	MITF act	XiGFP reactiv	Vif inh	esBAF inh	Wnt bcat act
CCC(=O)N1C[C@H](C)[C@H](OC)CN(C)C(=O)c2ccc(NC(=O)NC(C)C)cc2OC[C@@H]1C	-	0	-	0	-
N#Cc1c(-c2ccc(F)cc2)c2c([nH]c1=O)-c1ccccc1OC2	-	0	0	-	0
O=C(Nc1nccs1)c1ccc(-c2ccccc2Cl)o1	0	-	0	-	?
CCc1ccc(NC(=O)C2C3/C=C\CCCCC32)cc1 (stereo not drawn)	94	-	0	61	-
COc1cccc(C(=O)Nc2ccc3c(C)cc(=O)oc3c2)c1	0	0	0	0	33
Cc1nnc2ccc(-c3cccc(NS(=O)(=O)c4cc(F)ccc4F)c3)nn12	0	0	71	0	0
C[C@H](CO)N1C[C@H](C)[C@H](CN(C)C(=O)Nc2ccc(C(F)(F)F)cc2)Oc2ccc(NC(=O)CCC(F)(F)F)cc2CC1=O	-	0	-	0	-
COc1cccc(/C=C2\Oc3ccc(O)cc3C2=O)c1O	0	0	0	0	38
Cc1cc2ncn(C(=O)N3CCC(C)CC3)c2cc1C	0	-	0	54.4	-
CCOc1ccc(C(=O)NC2CCCCCCC2)cc1	0	0	0	-	42
CNC(=O)/C(C#N)=C/c1ccc(-c2ccc(Cl)cc2)o1	0	0	0	80	0
Cc1nc(SCC(=O)O)c2oc3ccccc3c2n1	-	-	0	0	0
COc1ccc(OC)c(NC(=O)N2CCc3ccccc3C2)c1	0	0	0	0	0
Cc1cccc(C(=O)NCCC(=O)NCc2ccccc2Cl)c1	0	0	53.6	0	0
O=c1/c(=C/c2ccc(O)cc2)sc2n1CCCN=2	?	-	0	-	-
CO[C@H]1CN(C)C(=O)c2ccc(NC(=O)Nc3cccc(Cl)c3)cc2OC[C@H](C)NC[C@@H]1C	-	0	-	0	-
C[C@@H]1CN([C@@H](C)CO)C(=O)c2cccc(N(C)C)c2O[C@@H]1CN(C)Cc1ccc(Cl)c(Cl)c1	-	0	-	0	-
CCOc1c2ccc(C(=O)NCCc3cccs3)cc2nn1CC	0	0	0	45	32
CCCSc1nc2cc(S(=O)(=O)N3CCOCC3)ccc2n1CC	0	0	-	-	0
O=C(Nc1cccc(O)c1)c1ccc(NC(=O)c2cccs2)cc1	103	0	-	-	0
C/C(=N/NC(=O)c1cc(C(C)C)[nH]n1)c1cccs1	0	-	0	0	33
Cc1ccc(NC(=S)NC(=O)C2CCCC2)cc1C	114	0	0	-	0
Cc1cc(C)c2c(CN3CCN(Cc4ccccc4)CC3)cc(=O)oc2c1	0	0	104	0	0
CN(C)C(=O)C[C@@H]1CC[C@H]2[C@@H](COC[C@@H](O)CN2C(=O)C2CCOCC2)O1	-	0	-	0	-
C[C@@H]1CN([C@@H](C)CO)C(=O)c2cc(NC(=O)Nc3ccc4c(c3)OCO4)ccc2O[C@@H](C)CCCCO[C@H]1CN(C)C(=O)Nc1ccccc1	-	0	-	65.9	-
SMILES	MITF act	XiGFP reactiv	Vif inh	esBAF inh	Wnt bcat act
CC1(C(=O)Nc2ccc3c(c2)OCO3)CCN1C(=O)C1(c2ccc(Cl)cc2)CC1 (stereo not drawn)	-	0	0	0	51
COc1ccc(C(=O)Nc2ccc3c(c2)OC[C@H](C)NC[C@@H](C)[C@H](OC)CN(C)C3=O)cc1	-	0	-	0	-
CCCC1CCC(c2ccc(OCC)cc2)=CC1=O (stereo not drawn)	0	0	0	0	53
Cc1cc(=O)[nH]c(N=N/C(=N/Nc2ccc(O)cc2)c2ccccc2)n1	0	-	0	49	-
C[C@H](NC(=O)C[C@H]1C=C[C@H](NC(=O)C2CC2)[C@H](CO)O1)c1ccccc1	-	0	-	0	-
COc1cc(OC)cc(C(=O)OCC(=O)NCc2ccco2)c1	0	0	0	0	47
CC1(C(=O)NS(=O)(=O)c2ccc(C#N)cc2)CCN1C(=O)C1CCCCC1 (stereo not drawn)	-	0	0	0	0
CCOC(=O)c1ccc(NC(=O)C2CC2)cc1	0	-	0	0	-
CC(=O)Nc1ccc2oc(-c3ccccc3Br)nc2c1	0	-	0	-	-
Cc1ccccc1OCc1nc2ccccc2[nH]1	0	0	0	-	0
C/C(CC1(O)C(=O)N(Cc2ccccc2)c2ccccc21)=N\O (stereo not drawn)	0	-	-	0	0
COc1ccc(CNC(=O)C(c2ccncc2)N(C(=O)Cc2cccs2)c2ccccc2)cc1 (stereo not drawn)	0	0	0	-	0
